According to ChEMBL document CHEMBL4014267, “Anti-inflammatory and Antiosteoporosis Flavonoids from the Rhizomes of Helminthostachys zeylanica” (J Nat Prod, 2017):
Calls of active or inactive are those of the source. The rule behind the calls is not given here.

How the values were obtained:
Assay type in all cases: functional, cell-based
[1] = system: BV-2; assay: Antiinflammatory activity in mouse BV2 cells assessed as inhibition of LPS-induced nitric oxide production after 24 hrs by Griess assay; conditions: BV-2, 24 h
Outline: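 Murine BV2 microglia were grown in DMEM with 5% FBS and stimulated with LPS (0.5 μg/mL). NO was read as nitrite accumulated in the medium 24 h after stimulation, using Griess reagent.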

[2] = system: RAW264.7; assay: Antiosteoporotic activity in mouse RAW264.7 cells assessed as inhibition of RANKL-induced osteoclast differentiation after 4 to 5 days by TRAP assay
Outline: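 RAW264.7 macrophages were differentiated for 4−5 days in DMEM with 100 ng/mL recombinant murine RANKL, alone or with test agent at 1, 3, 10 or 20 μM. Cells were then fixed and TRAP activity was read with a p-nitrophenylphosphate reaction buffer.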

[3] = system: RAW264.7; assay: Osteoblastogenic activity in mouse […] cells at 10 uM

Row | SMILES | IC50 [1] [µM] | IC50 [2] [µM] | Activity [3]
1 | CC1(C)CCC[C@]2(C)Oc3c(c(O)cc4oc(-c5ccc(O)c(O)c5)cc(=O)c34)C[C@H]12 | 19.7 | 4.6 | inactive
2 | CC1=CCCC(C)(C)C1Cc1c(O)cc(/C=C/c2ccc(O)cc2)cc1O (stereo not drawn) | 6.2 | – | –
3 | CC1=CCCC(C)(C)C12Cc1c(c(O)cc3oc4c(=O)c5c(O)cc(O)cc5oc4c13)O2 (stereo not drawn) | 18 | 4.5 | inactive
4 | S=C(S)N1CCCC1 [PYRROLIDINE DITHIOCARBAMATE] | 10.8 | – | –
5 | CC1=CCCC(C)(C)C1Cc1c(O)c(O)cc2oc3c(=O)c4c(O)cc(O)cc4oc3c12 (stereo not drawn) [UGONIN M] | 10.1 | 2.5 | inactive
6 | C=C1CCCC(C)(C)[C@H]1Cc1c(O)cc2oc(-c3ccc(O)c(O)c3)cc(=O)c2c1O | 6.5 | – | –
7 | CC1(C)CCC[C@]2(C)Oc3c(O)cc4oc5c(=O)c6c(O)cc(O)cc6oc5c4c3C[C@H]12 | 7 | 3.5 | inactive
8 | C=C1CCCC(C)(C)[C@H]1Cc1c(OC)cc2oc(-c3ccc(O)c(O)c3)c(OC)c(=O)c2c1O | 6.7 | 3.2 | inactive
9 | CC1(C)CC=C[C@]2(C)Oc3c(O)cc4oc5c(=O)c6c(O)cc(O)cc6oc5c4c3C[C@H]12 [UGONIN O] | 7.7 | 3.3 | inactive
10 | C=C1CCCC(C)(C)[C@H]1Cc1c(OC)cc2oc(-c3ccc(O)c(O)c3)cc(=O)c2c1O | 8.1 | 1.8 | Active
11 | O=c1c(-c2ccc(O)cc2)coc2cc(O)cc(O)c12 [GENISTEIN] | – | 11.4 | –
12 | CC1(C)CCC[C@@]2(C)Oc3c(c(O)cc4oc(-c5ccc(O)c(O)c5)cc(=O)c34)C[C@H]12 | 24.1 | > 10 | inactive
